Compound activity (PubChem BioAssay)
DDE Tn7 FP inh: DD(E)-Tn7 binding inhibition, primary FP screen; AID 720508; FP displacement of FITC-Tn7 peptide from fibrin DD(E); 0% = median of compound wells per plate; 370,000 tested, 0.13% active; P02675; inhibition, % at 8.3 µM;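 active means inhibition above the mean of compounds falling within the control limits plus 3 SD of them, cut at about 14% in these data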
Target sequence (P02675 whole entry, looked up): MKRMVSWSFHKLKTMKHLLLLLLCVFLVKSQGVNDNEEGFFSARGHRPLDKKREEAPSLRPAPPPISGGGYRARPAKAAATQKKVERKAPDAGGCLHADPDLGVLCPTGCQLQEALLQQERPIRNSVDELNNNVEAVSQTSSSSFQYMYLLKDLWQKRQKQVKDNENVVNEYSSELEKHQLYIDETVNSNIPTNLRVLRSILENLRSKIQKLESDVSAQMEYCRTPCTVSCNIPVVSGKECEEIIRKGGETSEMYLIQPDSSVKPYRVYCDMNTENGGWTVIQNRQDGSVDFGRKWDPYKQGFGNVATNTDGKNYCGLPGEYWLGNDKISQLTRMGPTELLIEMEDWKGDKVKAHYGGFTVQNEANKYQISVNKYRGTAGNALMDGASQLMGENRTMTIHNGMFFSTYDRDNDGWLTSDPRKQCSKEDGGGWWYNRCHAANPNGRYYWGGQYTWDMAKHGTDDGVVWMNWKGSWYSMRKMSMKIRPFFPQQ
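Assay system: Human fibrin DD(E) protein | Medium: Tris buffer with calcium and detergent, pH 7.8 | Reagent: 0.1 µM fluorescent Tn7 | Compound dosing: Single point at 8.3 µM | Times: 10 min preincubation, 3 h with tracer, room temperature | Detection: Fluorescence polarization of the labelled Tn7 tracer | Controls: Aha-Tn7 high control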
Tn6 DDE FP: DD(E)-Tn6 binding inhibition, primary FP screen | P02675 | Fibrin DD(E) TRITC-Tn6 fluorescence polarization displacement | inhibition, % at 8.3 µM | 370,000 tested, 0.21% active | AID 720509;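 active means inhibition above a per-campaign cutoff: mean of compounds within control limits plus 3 SD, cut at about 15% in these data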
MT1-MMP act inh: MT1-MMP (human) activation inhibition; P50281; HT1080 RFP-PRO-GFP cells, GFP/RFP ratio fluorescence, overnight; percent of plate control window, DMSO zero; GFP/RFP ratio change, % at 20 µM; 360,000 tested, 0.061% active; AID 651647;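 active means GFP/RFP ratio change of at least 30% with cell ATP level not reduced by more than half and red fluorescence within 50% of control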
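Read-out: GFP/RFP fluorescence ratio; Test system: RFP-PRO-GFP reporter HT1080 cells; Compound dosing: single-point 20 µM compound, 1% DMSO; Times: overnight compound exposure at 37 °C.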
ADAM10 inh: ADAM10 inhibition, QFRET primary screen; O14672; inhibition, % at 7 µM; 370,000 tested, 0.62% active; AID 720582; recombinant ADAM10, EDANS/DABCYL FRET peptide cleavage, 3 h;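 active means inhibition above a per-campaign cutoff equal to the mean of compounds falling between control-based bounds plus 3 SD, cut at about 20% in these data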
ADAM17 inh: inhibits human ADAM17. 370,000 tested, 0.83% active. AID 720648. P78536. recombinant ADAM17, EDANS/DABCYL FRET peptide cleavage. inhibition, % at 6.95 µM;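 active means inhibition above the mean of compounds lying between control limits plus 3 SD, set per campaign, cut at about 8.5% in these data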
ADAM10 confirm: human ADAM10 inhibition, confirmation | shares compounds with ADAM10 inh | ADAM10 QFRET peptide cleavage, EDANS fluorescence | inhibition, % at 6.95 µM | 2,100 tested, 1% active | AID 743208;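 active means inhibition above about 20% chosen separately for each screening run, limit read from the data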
ADAM17 counter: ADAM17 inhibition, counter-screen for ADAM10 exosite hits; inhibition, % at 6.95 µM; 2,100 tested, 0.5% active; ADAM17 QFRET peptide cleavage, EDANS fluorescence; AID 743214; shares compounds with ADAM10 inh;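 active means mean triplicate inhibition above the solvent-only control wells' mean plus 3 SD, cut at about 12% in these data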
ADAM10 counter: counter-screen for ADAM17 exosite inhibitors: inhibitors of human ADAM10; 2,900 tested, 47% active; recombinant ADAM10, EDANS/DABCYL FRET peptide cleavage, 3 h; AID 743256; shares compounds with ADAM17 inh; inhibition, % at 6.95 µM;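 active means mean inhibition over the triplicate runs exceeds the activity threshold set in the earlier primary screen, cut at about 20% in these data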
ADAM17 confirm: confirmation of inhibitors of human ADAM17. inhibition, % at 6.95 µM. recombinant ADAM17, EDANS/DABCYL QFRET peptide cleavage. AID 743257. shares compounds with ADAM17 inh. 2,900 tested, 65% active;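 active means mean inhibition across replicates above the hit cutoff set in the primary screen, cut at about 8.5% in these data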
A number is an active result; – = inactive; · = not tested or not shown. Rows were chosen to be rich in hits. Some 1.6% of all compounds tested hit in one or more screens of this group.

SMILES | DDE Tn7 FP inh | Tn6 DDE FP | MT1-MMP act inh | ADAM10 inh | ADAM17 inh | ADAM10 confirm | ADAM17 counter | ADAM10 counter | ADAM17 confirm
CCOc1ccc(-c2[nH]ncc2Oc2ccccc2OC)c(O)c1 | – | – | – | 21 | 9.6 | – | – | 30 | 15
C[C@@H]1CN([C@@H](C)CO)C(=O)c2cc(Br)cnc2O[C@@H]1CN(C)Cc1ccccn1 | – | – | · | – | – | · | · | · | ·
Cc1ccc(C)c(NC(=O)CN(C)C(=O)Cc2ccc(Cl)cc2Cl)c1 | – | – | – | – | – | · | · | · | ·
COc1ccc(Nc2nc(N)nc(CSC(=S)N3CCN(c4ccccc4)CC3)n2)cc1 | – | – | – | 22.7 | 12.0 | – | – | 26.2 | 13.6
Cc1cc(NC(=O)c2ccc3c(c2)C(=O)N(Cc2ccccc2)C3=O)no1 | – | – | – | – | – | · | · | · | ·
COC(=O)c1ccccc1C(=O)c1cccc2ccccc12 | – | – | – | – | – | · | · | · | ·
COc1nc(Nc2ccc(O)cc2)nc(OC(C(F)(F)F)C(F)(F)F)n1 | – | – | – | – | – | · | · | · | ·
O=C(CSc1nnc(-c2ccccc2)n1-c1ccc(Cl)cc1)c1ccccc1Br | – | – | · | – | – | · | · | · | ·
CCn1nc([N+](=O)[O-])c(C(C#N)c2nc3cc(C(F)(F)F)ccc3s2)c(Cl)c1=O (configuration not stated) | – | – | – | 28 | 11 | – | – | 23 | 14
COc1ccc(CNC(=O)CN(Cc2ccc(Cl)cc2)S(=O)(=O)c2ccccc2)cc1 | – | – | – | 24.3 | 18.1 | – | – | – | 14.3
C[C@@H]1[C@@H](O)C[C@@]2(C[C@H](O)c3ccccc3O2)O[C@H]1c1ccccc1 | – | – | · | – | – | · | · | · | ·
CCNC(=O)NC(=O)C(C)OC(=O)c1ccc(-n2nc(SC)sc2=S)cc1 (configuration not stated) | – | – | – | 22.1 | – | – | – | · | ·
Cc1ccc(C(=O)Nc2ccccc2C(=O)NCc2ccco2)cc1S(=O)(=O)N1CCCCC1 | – | – | – | 25.1 | 9.6 | – | – | 34.6 | 20.4
Cc1ccc(Cn2ccsc2=NC(=O)CCl)cc1 | – | – | – | – | – | · | · | · | ·
C#CCN(C[C@@H]1[C@@H](OC(=O)NCc2ccccc2F)[C@@H](OC(=O)NCc2ccccc2F)Cn2c(=O)ccc(=O)n21)S(=O)(=O)c1ccc(C)cc1 | – | – | – | 24.4 | 9.4 | – | – | 22.1 | 11.7
C[C@H]1[C@@H](NC(=O)c2ccc(O)cc2)CC[C@@]23CCCN2C(=O)CCC[C@@H]13 | – | – | · | – | – | · | · | · | ·
O=C1OCCN1C(=O)[C@H]1[C@H](c2ccc(Cl)cc2)C(c2ccccc2)=NN1c1ccccc1 | – | – | – | – | – | · | · | · | ·
Cc1ccc(S(=O)(=O)N(C)C[C@H]2Oc3cc(Br)ccc3S(=O)(=O)N([C@H](C)CO)C[C@@H]2C)cc1 | – | – | – | – | – | · | · | · | ·
COc1ccccc1NC(=O)c1c(Nc2ccccc2C)sc(C(=O)Nc2cccc(Cl)c2)c1N | – | – | – | 21.1 | 10.3 | 28.3 | – | – | 14.4
N#C/C(=C(/O)CSc1nnc(Cc2cccs2)n1C1CCCCC1)c1nc2ccccc2[nH]1 | – | – | – | – | – | · | · | · | ·
CC(C)C[C@H](NC(=O)c1[nH]cnc1C(=O)N[C@@H](C)C(=O)OCc1ccccc1)C(=O)OCc1ccccc1 | – | – | – | 25.4 | 11.5 | – | – | 40.1 | 20.8
C[C@H](NC(=O)c1nc[nH]c1C(=O)N[C@@H](Cc1ccccc1)C(=O)OCc1ccccc1)c1ccccc1 | – | – | – | – | – | · | · | · | ·
COc1cccc(NC(=S)N(Cc2ccccn2)Cc2ccccc2Cl)c1 | – | – | – | 22 | 9.3 | – | – | 24 | 13
COC(=O)c1c(-c2ccc(C)cc2)csc1NC(=O)Cc1ccc(OC)c(OC)c1 | – | – | – | – | – | · | · | · | ·
COC(=O)c1cc2c(c3c4cc(C)ccc4n(S(=O)(=O)c4cccc(C)c4)c13)C(=O)N(C)C2 | – | – | · | – | – | · | · | · | ·
SMILES | DDE Tn7 FP inh | Tn6 DDE FP | MT1-MMP act inh | ADAM10 inh | ADAM17 inh | ADAM10 confirm | ADAM17 counter | ADAM10 counter | ADAM17 confirm
O=C(Cn1cnc([N+](=O)[O-])c1)Nc1cc(Oc2ccc(Cl)cc2Cl)cc([N+](=O)[O-])c1 | – | – | – | 23.2 | 9.5 | – | – | 33.2 | 17.3
Cc1ccc(N(CC(=O)NCCc2ccc(F)cc2)S(=O)(=O)c2ccc(Cl)c([N+](=O)[O-])c2)c(C)c1 | – | – | – | 26 | 12 | – | – | 29 | 15
Cc1ccccc1S(=O)(=O)N1[C@@H](c2ccccc2)C(C(=O)O)=CC[C@H]1c1ccc(Cl)cc1 | – | – | – | – | – | · | · | · | ·
CC(C)C[C@H]1CNC(=O)C(=O)N1C[C@@H]1CCCN1C[C@H](Cc1ccccc1)N1C[C@H](CC(C)C)N(CC2CCCCC2)C(=O)C1=O | – | – | · | – | – | · | · | · | ·
C[C@H]1[C@@H](NCc2cccs2)CC[C@@]23CCCN2C(=O)CCC[C@@H]13 | – | – | · | – | – | · | · | · | ·
CC(C)CNC(=S)NC1CC2CCCC(C1)N2Cc1ccco1 (configuration not stated) | – | – | – | – | – | · | · | · | ·
CC(C)CNC(=O)OCc1cn(Cc2cccc(C(F)(F)F)c2)nn1 | – | – | · | – | – | · | · | · | ·
C=CCOC(=O)C(CO)NC(=O)CCCC(=O)O (configuration not stated) | – | – | · | – | – | · | · | · | ·
COc1ccccc1-c1nnc(SC/C(O)=C(\C#N)c2nc3ccccc3[nH]2)n1C1CCCCC1 | – | – | – | 28 | 8.7 | – | – | – | –
CC(=O)N1c2ccc(S(=O)(=O)N3CCC(C(=O)N4CCN(c5cc(Cl)ccc5C)CC4)CC3)cc2CC1C (configuration not stated) | – | – | – | 23.4 | 17.8 | – | – | 30.5 | 16.8
C=CCC[C@H](Cc1ccc(F)cc1)C(=O)OC[C@@H](Cc1c[nH]c2ccccc12)NC(=O)[C@H](CC=C)CC(=O)N(CCO)Cc1ccccc1 | – | – | – | 43 | 25 | – | – | 61 | 35
C[C@@]12C(=O)N(c3cccc(F)c3)C(=O)N1[C@@H]1c3ccccc3OC[C@@H]1[C@H]2c1ccccc1 | – | – | – | 23 | 11 | – | – | – | –
CN1C(=O)C(=O)N2C(=C[C@]3(c4c[nH]c5ccccc45)c4ccccc4N[C@H]23)C1=O | – | – | · | – | – | · | · | · | ·
